Experimental findings from ChEMBL document CHEMBL3102691, “4-Quinolone alkaloids from Melochia odorata” (J Nat Prod, 2014) are described below.

SMILES strings stand for the structures. A value given as a limit tells only on which side of the number the result lay.

The nature of series [1]: Cytotoxicity against human CEM-TART cells assessed as cell viability after 72 hrs by MTT assay. It counts as cell-based. To be noted: read-out: LC50. The gist of the method: (§1)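 20,000 CEM-TART cells with compound (DMSO, 0.5% final) in RPMI/20% FBS with antibiotic; 72 h at 37 °C, 5% CO2; MTT (5 mg/mL in PBS) added, formazan dissolved in DMSO/0.1% SDS and read on plate reader; triplicate or quadruplicate. Highest concentration tested 100 μM.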

The test system of series [2] is Human immunodeficiency virus 1. The experiment in a line: Antiviral activity against HIV1 infected in human CEM-TART cells assessed as inhibition of viral p24 antigen production at 1.7 uM after 48 hrs by FACS analysis. The following applies: Human immunodeficiency virus 1, CEM-TART. It is filed as functional. The gist of the method:
(§2)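 HIV-infected CEM-TART cells, 48 h. Cells washed in PBS and blocked with murine myeloma IgG (1:100, 30 min, 4 °C). Then fixed in PBS/1% paraformaldehyde/0.05% Triton X100 and stained with AG3.0 mouse anti-P24 (1:50). FITC goat anti-mouse secondary, 30 min at 4 °C each step. Intracellular P24 read by flow cytometry. AZT 5 or 0.5 μg/mL controls.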

A short description of series [3]: Therapeutic index, ratio of LC50 for human CEM-TART cells to EC50 for HIV-1 infected in human CEM-TART cells. To be noted: read-out: TI. It is filed as cell-based.
For series [4], the system named is Human immunodeficiency virus 1. Briefly: Antiviral activity against HIV-1 infected in human CEM-TART cells assessed as protection against virus-induced cytopathicity after 96 hrs by MTT assay. It is filed as functional, organism-based. The gist of the method: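 1A2 subclone of CEM-TART (more lysis-sensitive) in RPMI 1640/20% FBS; compound in DMSO (1% vol) added 2 h after HIV infection; 96 h at 37 °C, 5% CO2; viability by MTT (3–4 h), formazan dissolved in DMSO/0.1% SDS, A570. Triplicates per plate; EC50 = concentration giving 50% of protection by 5 μM AZT, data from ≥3 experiments combined.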
(In general: Cytopathic effects are the visible damage that an infection or toxin causes in cultured cells.)

The subject of series [5] is Human immunodeficiency virus 1. The experiment in a line: Antiviral activity against HIV1 infected in human CEM-TART cells assessed as inhibition of viral p24 antigen production at 0.95 uM after 48 hrs by FACS analysis. It counts as functional. The following applies: Human immunodeficiency virus 1, CEM-TART. The gist of the method:
as §2

Series [6] can be described thus: Cytotoxicity against human CEM-TART cells assessed as cell viability at 100 uM after 72 hrs by MTT assay. It counts as cell-based. The gist of the method:
as §1
In general terms: Tetrazolium assays rely on reduction of a dye to a coloured formazan, in cell work by metabolically active cells.

Setting [7] is: Human immunodeficiency virus 1, CEM-TART, 96 h, read-out: EC50.

The inhibition is how much of the control response was suppressed. One may read the EC50 as the concentration that produces a half-maximal response.

In the case of `COc1ccccc1[C@@]1(O)c2ccc3[nH]c(C)c(OC)c(=O)c3c2[C@@H]2CC[C@H]1O2`, the CC50 at 72 h in series [1] is 102 µM. The inhibition at 1.7 µM in series [2] was above 50%. Also, the selectivity ratio in series [3] came to 2. Moreover, the 50% effective concentration (EC50) in series [4] (setting [7]) was found to be 56.2 µM.

In the case of `COc1c(C)[nH]c2ccc3c(c2c1=O)[C@@H]1CCC[C@@]3(c2ccccc2)O1`, in series [1], the CC50 at 72 h was 11 µM. The inhibition at 0.95 µM in series [5] is above 50%. In addition, the selectivity ratio in series [3] was 13. Moreover, the EC50 in series [4] (setting [7]) was determined as 0.84 µM.

Regarding `Cc1[nH]c2ccc3c(c2c(=O)c1O[C@@H]1O[C@H](CO)[C@@H](O)[C@H](O)[C@H]1O)[C@@H]1CC[C@H](O)[C@@]3(c2ccccc2)O1`, the Activity entry in series [6] was “Non-toxic”. Moreover, the EC50 entry in series [4] (cem-tart) is reported as “Not Active”.

With `Cc1cn([C@H]2C[C@H](N=[N+]=[N-])[C@@H](CO)O2)c(=O)[nH]c1=O` [ZIDOVUDINE], the CC50 at 72 h in series [1] was 89.5 µM. Besides, in series [4] (setting [7]), the half-maximal effective concentration (EC50) was determined as 1.3 µM.
